Assay results: the EternaBench riboswitch data

Tested on: MS2 coat protein
Assay: apparent Kd, MS2 coat protein; higher = weaker binding; RNA-MaP array; FMN 200 µM where present
Procedure, shortened: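 Stalled E. coli RNA polymerase transcribed each design on Illumina sequencing-chip clusters. The clusters were titrated with SNAP-549-labelled MS2 coat protein, starting at 0.7 or 1.5 nM and doubling up to 3 µM, first without ligand and then with constant ligand, in 100 mM Tris-HCl pH 7.5, 80 mM KCl, 4 mM MgCl2, BSA, DTT, yeast tRNA and Tween-20. Green signal was normalised to red-channel RNA signal and to the control-cluster median Fmax. The apparent Kd is the median of filtered binding-curve fits made for each cluster.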

[1] = designed as: OFF switch for flavin mononucleotide, no ligand
[2] = ligand present: flavin mononucleotide, designed as: OFF switch for flavin mononucleotide
[3] = designed as: ON switch for flavin mononucleotide, no ligand
[4] = ligand present: flavin mononucleotide, designed as: ON switch for flavin mononucleotide

Sequence | apparent Kd [1] [nM] | apparent Kd [2] [nM] | apparent Kd [3] [nM] | apparent Kd [4] [nM]
ACAUGGUAUGUCAGGAUAUCUAACCGCAACGUUCUAGAGAAGGGACAUGAGGAUCACCCAUGUACGUUGUAAGA | 54.3 | 117 |  | 
ACAUGUUUUGUAGGAUAUCACUUGUUAUGUUAUAUAUUUGUUAUAAUCUAUUGAGAAGGACAUUUACAUGAGGAUCACCCAUGU | 8.83 | 7.08 |  | 
ACCAAUGGAGGAUAUACAUGAGGAUCACCCAUGUUUAUCCUACAUAGGUGAAAAAUAUGUAGAAGGCCAUUGGA | 17 | 20.5 |  | 
ACCACGGGAGGAUAUACAUGAGGAUCACCCAUGUCAACUCCACGUGCCCACGUCCUCUGUAGAAGGCCCUACAU | 16 | 24.3 |  | 
ACCAUACAUGAGGAUCACCCAUGUUAGGAUAUGAGAGACCCACAUAGUCCUGGUAGCAUCAGAAGGAGCAGGGU | 20.6 | 23.7 |  | 
ACCAUUUACUAAUUAUCUAUACAUGAGGAUCACCCAUGUUAUGAGGAUAUCAUCGUGAAACACGAUGAGAAGGUAUAGCAUUCG | 18.1 | 22.1 |  | 
ACCAUUUACUAAUUGUCUAUACAUGAGGAUCACCCAUGUUAUGAGGAUAUCAUCGUGAAACACGAUGAGAAGGCAUAGCAUUCG | 64.5 | 213 |  | 
ACCCAGUUUUGCACUACAUGAGGAUCACCCAUGUGAGCGAGCAGAAGGACGAUGGGUGGAAAAUCGUAGGAUAUGCACUGGGCU |  |  | 44.8 | 12.3
ACCGAACAUGAGGAUCACCCAUGUGAGGAUAUAGACGCGUAUUUAACGCGUAACAAAACUAGAAGGCACUGGGC | 27.2 | 16.1 |  | 
ACCGAGACAGAAGGAUAUACAUUGGUUACGCUGUUCGCGUCCUCGACCACAUGAGGAUCACCCAUGUAGAAGGUUUGUAGCGCG | 16.5 | 42.7 |  | 
ACCGAUAGAGGAUAUACAGGUCGAUACAUGAGGAUCACCCAUGUUACCCUCGGUACACCCGUAGAAGGUUGUGGCU | 263 | 248 |  | 
ACCGGGUGUCACGUAUUACCGACAUGAGGAUCACCCAUGUAGGAGGAUAUGCAGACCGACAUAAAGCAGAAGGCCUACGUUUUC | 6.72 | 35.8 |  | 
ACCGGUGUAGGAUAUAUCUGGGAUGAAGAUGAUCCUGCUAAACAUGAGGAUCACCCAUGUAGAAGGAUGCCUGG | 83.6 | 178 |  | 
ACCUCACAUGAGGAUCACCCAUGUCAGGAUAUACAAACCGUGUAAAGACACGGUCGUAGUAGAAGGGACUAUGG | 68 | 18.7 |  | 
ACCUCACAUGAGGAUCACCCAUGUCAGGAUAUACCCAAAGCUGCGAAAAUAUCCAGCUGUAGAAGGGACAGGCU | 13.9 | 16.1 |  | 
ACCUCACAUGAGGAUCACCCAUGUCAGGAUAUUCAAACAGGCGAAACUCCGCCUUCUCGAAGAAGGGACAUUAA | 15.9 | 64.5 |  | 
ACCUCACAUGAGGAUCACCCAUGUUAGGAUAUCUCGACACUCCGCGGGCGGUAGCGUCAGAGAAGGAACGUGCU | 29.1 | 24.9 |  | 
ACCUGCCGUGGCACGGUAGUACCGGAGGAUAUCCGCGUCGGUCAUGACAUGAGGAUCACCCAUGUGGAGAAGGCUGGUUUGUCC | 11.9 | 24.8 |  | 
ACCUUACAUGAGGAUCACCCAUGUUAGGAUAUCUCGCCUGCGCUAACAAAGCGCAGGCAGAGAAGGGACGCGGG | 28.5 | 31.8 |  | 

Sequence | apparent Kd [1] [nM] | apparent Kd [2] [nM] | apparent Kd [3] [nM] | apparent Kd [4] [nM]
ACGAAGAUACAGAAGGGUAAAUUAGUUAAUUAUAAUUUGGUUAUGCACUACAGGAUAUGUUAUACAUGAGGAUCACCCAUGUUC |  |  | 18.2 | 13.7
ACGACGAAAGUCGAACGAUGUAGCAGAAGGACAUGAGGAUCACCCAUGUCAGCUGUAACAGCCAUGUAGGAUAUGCUACAUCGG | 4.37 | 5.85 |  | 
ACGACGAAAGUCGAACGAUGUAGCAGAAGGACAUGAGGAUCACCCAUGUCAGCUGUGAAAACCAUGUAGGAUAUGCUACAUCGA | 38.5 | 291 |  | 
ACGACGAAAGUCGAACGAUGUAGCAGAAGGACAUGAGGAUCACCCAUGUCAGCUGUGCAAAACAUGUAGGAUAUGCUACAUCGA | 6.14 | 11.3 |  | 
ACGCACGGAGGAUAUACAUGAGGAUCACCCAUGUCGGUGUAUUUUCGGCCAAAAUUUUGUAGAAGGCUGUCGUG | 222 | 526 |  | 
ACGCAGCUGGGUGAGGAUAUCGGUGGUACUACAUGAGGAUCACCCAUGUCCGAAGCUCGGACCUCCGAGAAGGCGCCCGGCUGCG |  |  | 284 | 31.4
ACGCGAUGGGAGAAGGUACUUUAAAAUAUUUUCACAUGAGGAUCACCCAUGUAAGGAUAUCCCAUCGUUAAAUAUUAUACAGCA | 6.49 | 5.24 |  | 
ACGGAACAUGAGGAUCACCCAUGUAUCUGAGAUAAGGUCUCGCAGGAUAUUCAGAGAAGCCUAUCGGAGAAGGGUGACACCAAA |  |  | 38.4 | 15.5
ACGGUGGUCACAGGAUAUCCGGCACGCGUGCCCGGAGAAGGGUGACUCAGAACCACAUGAGGAUCACCCAUGUGCCUUGCCGUA |  |  | 186 | 37.1
ACGUCUUAGUAGAAGGGACAUCGGCUGGUAAGCAUCAUCUCCUUCUCACAUGAGGAUCACCCAUGUCAGGAUAUACUAAGAUAC | 12.9 | 38.7 |  | 
ACGUGUAAGCAGAAGGGUUAGCACAUGAGGAUCACCCAUGUAACAGUGGACAGGAUAUGCGCUCAUGUUGGAUAGGGCCUUCCC |  |  | 302 | 67.6
ACGUUAAUUCGAGGAUAUCGGUGAUAUAUAUUACGAGAAGGCGAUAAUUGUGAUAAACUUAUAGACAUGAGGAUCACCCAUGUA |  |  | 42.1 | 38.2
ACUAGAUGAGGAUAUGCAUAUUUUCGUGUUCUUCUAGAUUAACAUGAGGAUCACCCAUGUAGAAGGCGUCUGGU | 30.7 | 62 |  | 
ACUAGAUGAGGAUAUGCAUGUUUUCGUGUUCUUCUAGAUUAACAUGAGGAUCACCCAUGUAGAAGGCGUCAUAU | 48.4 | 134 |  | 
ACUCAGUCAGGAUAUCGUUAAUUUAAUUGUUUGUAUUAGUUCGAGAAGGGACAUGAGGAUCACCCAUGUACUCA | 31.7 | 87.4 |  | 
ACUGACAUGAGGAUCACCCAUGUCUUGAAUAGGUCAAAUUCACAGGAUAUGCACGAGGACAGAGUGCAGAAGGGUGAUGCAAUG |  |  | 47.7 | 11.7
ACUGACAUGAGGAUCACCCAUGUCUUGGAUAGGCCAAAUUCACAGGAUAUGCAUGAGGAAAGAGUGCAGAAGGGUGAUGCAAUG |  |  | 43.6 | 23.9
ACUGACAUGAGGAUCACCCAUGUCUUGGAUAGGCCAAAUUCACAGGAUAUGCAUGAGGACAGCGUGCAGAAGGGUGAUGCAAUG |  |  | 54.6 | 25.5
ACUGUCCGAGAGAAGGGAACAUGAGGAUCACCCAUGUUACCUCACCUGGUGACGGAACUCCAAGUUCAGGAUAUCUCGAGCGGC | 4.85 | 5.98 |  | 

Sequence | apparent Kd [1] [nM] | apparent Kd [2] [nM] | apparent Kd [3] [nM] | apparent Kd [4] [nM]
ACUUAUGAAGGAUAUACUAGCGACAUGCGCUCAACACGCGCACAUGAGGAUCACCCAUGUAGAAGGUCAAACAU | 23.1 | 22.1 |  | 
ACUUCACAUGAGGAUCACCCAUGUCAGGCCGGACUAGGAUAUUAUCAUGCAGCGUAACCGUAAGAAGGAGUUGGAU |  |  | 88.3 | 187
ACUUGACAUGAGGAUCACCCAUGUCAGGAUAUAGUAGGACAAAUAAAUAAAAGUUCUACUAGAAGGGACGUGGG | 21.6 | 22.4 |  | 
ACUUGACAUGAGGAUCACCCAUGUCAGGAUAUAGUAGGACAAAUAAAUAAAAGUUCUACUAGAAGGGACUUGGG | 25.1 | 45.3 |  | 
ACUUGUAAGUAGAAGGUAGUCAUUAUAUUAAUCAUGUAAACAUGAGGAUCACCCAUGUAGAGUACUAAGGAUAUACAUCGAUAG |  | 9.91 |  | 
ACUUGUUAUUUAAUCAUUGAAUUGUAGGAUAUACUUACAUGAGGAUCACCCAUGUUAACAUGGAUGUAGAAGGACAUCUCAUUU | 98.9 | 55.1 |  | 
AGAAAACAUGAGGAUCACCCAUGUAAGGAUAUGCUAAGGGUGGCUUCGGCCACCCAAUGCAGAAGGUACAAAUA | 49.6 | 59.7 |  | 
AGAAAACAUGAGGAUCACCCAUGUGAGGAUAUCGAUGUCCAAGGCCGGGUGCGGGACUCGAGAAGGCACUUGGA | 76.9 | 32.3 |  | 
AGAAAACAUGAGGAUCACCCAUGUGAGGAUAUCGAUGUCCAAGGGUGGGUGCGGGACUCGAGAAGGCACUUGGA | 80.6 | 137 |  | 
AGAAAACAUGAGGAUCACCCAUGUGAGGAUAUCGAUGUCCAAGUCCGGGUGCGGGACUCGAGAAGGCACUUGGG | 55.9 | 55 |  | 
AGAAACUACGAGAAGGACAUAUAAUUCUUCAGAUACAUGAGGAUCACCCAUGUAGGAUAUCGUAGUUUCAGGAUCGUGAGAUCA | 5.95 | 10.3 |  | 
AGAAACUACGAGAAGGACAUGAAAAGUGCCGCAAACAUGAGGAUCACCCAUGUAGGAUAUCGUAGUUUCAGGAUCGUGAGAUCA | 15.8 | 108 |  | 
AGAAACUACGAGAAGGACAUGUGGUCCAAAAUAAACAUGAGGAUCACCCAUGUAGGAUAUCGUAGUUUCAGGAUCGUGAGAUCA | 260 | 12.3 |  | 
AGAAACUACGAGAAGGACAUGUGGUCCUUCAGUUACAUGAGGAUCACCCAUGUAGGAUAUAAAAGUUUCAGGAUCGUGAGAUCA | 6.78 | 7.1 |  | 
AGAAACUACGAGAAGGACAUGUGGUCCUUCAGUUACAUGAGGAUCACCCAUGUAGGAUAUCGUAGUUUCAGGAUCGUGAGAUCU | 32.5 | 13 |  | 
AGAAAGAAGCAAGGAUAUUGUAAGGUUAAUGUACAAGAAGGUGCUGUUUAUGUCUCUUAACAUGAGGAUCACCCAUGUAUUGGU |  |  | 52.6 | 44.1
AGAAAUCAUGUAGGAUAUGCAUGGCGAAGCUACGCAGAAGGACAUGAGGAUCACCCAUGUUAUAGCGUCCGAGAAAGGAUGCAA | 27.9 | 187 |  | 
AGAAGAACAUGAGGAUCACCCAUGUUCCUGCUGCUCCACAGACAGGAUAUGGGUGUCGUCGACAAUCAGAAGGGUUCGCGGAGC |  |  | 34.9 | 27.5
